Tests used:
Format in all cases: functional
Fusarium oxysporum = assay: Antifungal activity against Fusarium oxysporum at 500 ug/ml relative to control
In short: (§1)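 Pot culture test run as in the cited reference, with series compounds screened against five fungi: S. sclerotiorum (Lib.) de Bary, R. solani, F. oxysporum, C. cassiicola and B. cinerea. Culture plates were held at (24 ±1) °C. Commercial fungicides (dimehachlon, jinggangmycin, thiophanate methyl, chlorothalonil, pyrimethanil) served as controls under the same conditions.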

Rhizoctonia solani = assay: Antifungal activity against Rhizoctonia solani at 500 ug/ml relative to control; in short: as §1
Sclerotinia sclerotiorum = assay: Antifungal activity against Sclerotinia sclerotiorum (Lib.) de Bary at 500 ug/ml relative to control; in short: as §1
Corynespora cassiicola = assay: Antifungal activity against Corynespora cassiicola at 500 ug/ml relative to control; in short: as §1
Botrytis cinerea = assay: Antifungal activity against Botrytis cinerea at 500 ug/ml relative to control; in short: as §1

Compound | inhibition at 500 µg/mL (Fusarium oxysporum) [%] | inhibition at 500 µg/mL (Rhizoctonia solani) [%] | inhibition at 500 µg/mL (Sclerotinia sclerotiorum) [%] | inhibition at 500 µg/mL (Corynespora cassiicola) [%] | inhibition at 500 µg/mL (Botrytis cinerea) [%]
O=C(Nc1nnc(-c2ccccc2F)s1)C1CC1 | 84 | 5 | 23 | 68.3 | 67.5
O=C(Nc1nnc(-c2ccccc2Cl)s1)C1CC1 | 91 | 44 | 25.5 | 21.4 | 35.1
Cc1nnc(NC(=O)C2CC2)s1 | 84 | 5 | 23 | 52.4 | 67.5
Cc1cc(C)nc(Nc2ccccc2)n1 [PYRIMETHANIL] | – | – | – | – | 99.2
N#Cc1c(Cl)c(Cl)c(Cl)c(C#N)c1Cl [CHLOROTHALONIL] | – | – | – | 86.4 | –
COC(=O)NC(=S)Nc1ccccc1NC(=S)NC(=O)OC [THIOPHANATE METHYL] | 97 | – | – | – | –
Cc1cccc(-c2nnc(NC(=O)C3CC3)s2)c1 | 11 | 39 | 20 | 8.38 | 90.7
O=C(Nc1nnc(-c2ccc([N+](=O)[O-])cc2)s1)C1CC1 | 13 | 16 | 43.1 | 18.6 | 30.3
O=C(Nc1nnc(C2CC2)s1)C1CC1 | 37 | 21 | 26.7 | 13.3 | 66.6
O=C(Nc1nncs1)C1CC1 | 17 | 37 | 24 | 22.5 | 83.7
CCCc1nnc(NC(=O)C2CC2)s1 | 1 | 35 | 40 | 46.6 | 57.9
CCc1nnc(NC(=O)C2CC2)s1 | 10 | 23 | 51.7 | 49.7 | 32.1
O=C1CCC(=O)N1c1cc(Cl)cc(Cl)c1 [DIMETHACHLON] | – | – | 96.7 | – | –
CCCCc1nnc(NC(=O)C2CC2)s1 | 2 | 44 | 10.3 | 21.9 | 26
O=C(Nc1nnc(-c2ccccc2)s1)C1CC1 | 16 | 9 | 24 | 17.4 | 80.5
O=C(Nc1nnc(-c2ccc(Cl)cc2)s1)C1CC1 | 28 | 62 | 23.9 | 19.7 | 13.5
COc1ccc(-c2nnc(NC(=O)C3CC3)s2)cc1 | 12 | -9 | 33 | 33.3 | 79.4
Cc1ccccc1-c1nnc(NC(=O)C2CC2)s1 | 21 | 36 | 37.5 | 50.8 | 75.1
CC(C)c1nnc(NC(=O)C2CC2)s1 | 20 | 11 | 47.7 | 29.3 | 42

Source: ChEMBL document CHEMBL1152902, “Synthesis, antifungal activities and 3D-QSAR study of N-(5-substituted-1,3,4-thiadiazol-2-yl)cyclopropanecarboxamides” (2009)
